# Test results as given in ChEMBL document CHEMBL1158641, “Total synthesis of (+/-)-elegansidiol, (+/-)-farnesiferol B, and (+/-)-farnesiferol D” (2010).
# The source made the active and inactive calls. The calls are words filed in the database; no cut-off is given here.
# Assays:
# SK-N-SH = test: Cytotoxicity against human SK-N-SH cells after 48 hrs by SRB assay; format: functional
# Summary of the method: (§1)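 Compounds tested at […], triplicate wells, 48 h continuous exposure. SRB staining (0.4% in 1% acetic acid, 20 min RT), dye eluted with 10 mM trizma base, absorbance 540 nm (690 nm reference). GI50 from net-growth formula; experiments repeated three times.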
# A549 = test: Cytotoxicity against human A549 cells after 48 hrs by SRB assay; format: functional; summary of the method: as §1
Structure (SMILES),GI50 (SK-N-SH),LC50 (SK-N-SH),"GI50 (A549; A549, 48 h)","LC50 (A549; A549, 48 h)",GI50 (A549),LC50 (A549)
C=C1CC[C@@H](O)C(C)(C)[C@@H]1CCC(C)=CCOc1ccc2ccc(=O)oc2c1 (mixture of isomers),inactive,inactive,25 µM,46 µM,–,–
C=C1CC[C@H](O)C(C)(C)[C@@H]1CCC(C)=CCOc1ccc2ccc(=O)oc2c1 (mixture of isomers),inactive,inactive,–,–,inactive,inactive
C=C1CC[C@H](O)C(C)(C)[C@@H]1CC/C(C)=C/CO (racemic),inactive,inactive,–,–,inactive,inactive
COC(=O)Nc1nc2cc(C(=O)c3cccs3)ccc2[nH]1 [NOCODAZOLE],0.65 µM,–,0.5 µM,–,–,–
